{"source": "ChEMBL document CHEMBL2380206", "about": "“Discovery of potent, selective chymase inhibitors via fragment linking strategies” (J Med Chem, 2013)", "data": [{"species": "Homo sapiens", "experiment": "Selectivity ratio of IC50 for human cathepsin G to IC50 for recombinant human chymase", "how_it_was_run": "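Both IC50s from the same fluorogenic rhodamine 110 bis(Suc-Ala-Ala-Pro-Phe-amide) assay, 1 h at 28 °C/80% humidity, ex 485 / em 530 nm, with 0.01% CHAPS, 100 μM TCEP and 1% DMSO. Chymase: 500 pM recombinant human enzyme, 100 nM substrate, 20 mM Tris-HCl pH 8.0, 50 mM NaCl. Cathepsin G: 4 nM enzyme, 300 nM substrate, PBS plus 10 mM HEPES pH 7.4.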", "values": [{"molecule": "Cc1cccc2scc(Cn3c(SCCCC(=O)O)nc4ccccc43)c12", "Ratio IC50": 10}]}, {"biological_target": "T1, Cathepsin G (Homo sapiens, UniProt P08311)", "T1 sequence (P08311 whole entry)": "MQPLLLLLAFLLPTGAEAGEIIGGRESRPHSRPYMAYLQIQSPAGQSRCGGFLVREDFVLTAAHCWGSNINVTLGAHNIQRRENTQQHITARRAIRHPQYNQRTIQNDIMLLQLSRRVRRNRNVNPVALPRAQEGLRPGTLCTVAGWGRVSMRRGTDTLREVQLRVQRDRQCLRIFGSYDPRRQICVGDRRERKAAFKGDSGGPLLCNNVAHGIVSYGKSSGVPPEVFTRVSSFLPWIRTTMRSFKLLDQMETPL", "experiment": "Inhibition of human cathepsin G using bis(succinoyl-L-alanyl-L-prolyl-L-phenylalanylamide) as substrate after 1 hr by fluorescence assay", "units": {"IC50": "µM"}, "values": [{"molecule": "Cc1cccc2scc(Cn3c(SCCCC(=O)O)nc4ccccc43)c12", "IC50": 0.052}, {"molecule": "CCCC(Cn1c(=O)n(Cc2cc(Br)cc3c2CC(=O)N3)c2ccccc21)C(=O)O", "note": "(stereo not given)", "IC50": "> 10"}, {"molecule": "Cc1cccc2scc(Cn3c(=O)n(CCCC(=O)O)c4ccccc43)c12", "IC50": 1.4}, {"molecule": "CCCC(Cn1c(=O)n(Cc2cc(Br)cc3[nH]c(=O)sc23)c2ccccc21)C(=O)O", "note": "(stereo not given)", "IC50": "> 10"}, {"molecule": "CCCC(CC(=O)O)n1c(=O)n(Cc2cc(Br)cc3c2CC(=O)N3)c2ccccc21", "note": "(stereo not given)", "IC50": 5.4}, {"molecule": "O=C(O)CCn1c(=O)n(Cc2cc(Cl)cc3c2CC(=O)N3)c2ccccc21", "IC50": "> 10"}, {"molecule": "O=C(O)CCCSc1nc2ccccc2n1Cc1cc(Cl)cc2c1CC(=O)N2", "IC50": 3.8}, {"molecule": "CCCC(CC(=O)O)n1c(=O)n(Cc2cccc3c2CC(=O)N3)c2ccccc21", "note": "(stereo not given)", "IC50": "> 10"}, {"molecule": "O=C(O)CCn1c(=O)n(Cc2cc(Br)cc3c2CC(=O)N3)c2ccccc21", "IC50": "> 10"}, {"molecule": "O=C1Cc2ccc(Cl)cc2N1", "IC50": "> 1000"}, {"molecule": "CCCC(CC(=O)O)n1c(=O)n(Cc2cc(Cl)cc3c2CC(=O)N3)c2ccccc21", "note": "(stereo not given)", "IC50": "> 10"}]}, {"biological_target": "T2, Chymase (Homo sapiens, UniProt P23946)", "T2 sequence (P23946 whole entry)": "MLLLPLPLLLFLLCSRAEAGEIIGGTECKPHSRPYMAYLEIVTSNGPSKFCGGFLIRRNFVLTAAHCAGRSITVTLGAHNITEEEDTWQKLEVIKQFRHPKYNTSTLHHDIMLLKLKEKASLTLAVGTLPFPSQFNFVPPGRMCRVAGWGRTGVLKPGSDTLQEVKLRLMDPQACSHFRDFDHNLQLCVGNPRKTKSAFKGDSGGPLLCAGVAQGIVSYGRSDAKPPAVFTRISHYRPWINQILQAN", "experiment": "Inhibition of recombinant human chymase using bis(succinoyl-L-alanyl-L-prolyl-L-phenylalanylamide) as substrate after 1 hr by fluorescence assay", "units": {"IC50": "µM"}, "values": [{"molecule": "O=C1Cc2ccc(Br)cc2N1", "IC50": 570}, {"molecule": "O=C1Cc2ccccc2N1", "note": "[OXINDOLE]", "IC50": "> 1000"}, {"molecule": "CN1C(=O)Cc2ccc(Cl)cc21", "IC50": "> 1000"}, {"molecule": "O=C1Cc2cccc(Cl)c2N1", "IC50": "> 1000"}, {"molecule": "O=C1Cc2cc(Cl)ccc2N1", "IC50": "> 1000"}, {"molecule": "O=C1Cc2c(Cl)cccc2N1", "IC50": "> 1000"}, {"molecule": "O=C1NCc2ccc(Cl)cc21", "IC50": "> 1000"}]}, {"test_system": "Liver microsomes", "experiment": "Metabolic stability in human liver microsomes assessed as GSH adduct formation incubated for 3 min prior to NADPH addition measured after 2 hrs by mass spectrometric analysis", "values": [{"molecule": "CCCC(CC(=O)O)n1c(=O)n(Cc2cc(Cl)cc3c2CC(=O)N3)c2ccccc21", "note": "(stereo not given)", "Stability": "Stable"}]}]}
